Results reported in ChEMBL document CHEMBL4219235, “Novel fatty acid chain modified GLP-1 derivatives with prolonged in vivo glucose-lowering ability and balanced glucoregulatory activity” (Bioorg Med Chem, 2018).
Calls of active or inactive are those of the source.

Tests used:
[1] = Stability of the compound in Sprague-Dawley rat plasma by LC-MS/MS analysis; format: ADME, cell-free
Procedure, shortened: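 Compounds were incubated in plasma from adult male SD rats at 37 °C for up to 72 h. Samples at each time point underwent solid-phase extraction and LC-MS/MS analysis to follow degradation and derive half-life.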

[2] = target: Glucagon-like peptide 1 receptor (Homo sapiens, UniProt P43220); assay: Agonist activity at recombinant human GLP1 receptor expressed in HEK293 cells assessed as cAMP accumulation by TR-FRET assay; format: functional, cell-based
Glucagon-like peptide 1 receptor, sequence (P43220 whole entry): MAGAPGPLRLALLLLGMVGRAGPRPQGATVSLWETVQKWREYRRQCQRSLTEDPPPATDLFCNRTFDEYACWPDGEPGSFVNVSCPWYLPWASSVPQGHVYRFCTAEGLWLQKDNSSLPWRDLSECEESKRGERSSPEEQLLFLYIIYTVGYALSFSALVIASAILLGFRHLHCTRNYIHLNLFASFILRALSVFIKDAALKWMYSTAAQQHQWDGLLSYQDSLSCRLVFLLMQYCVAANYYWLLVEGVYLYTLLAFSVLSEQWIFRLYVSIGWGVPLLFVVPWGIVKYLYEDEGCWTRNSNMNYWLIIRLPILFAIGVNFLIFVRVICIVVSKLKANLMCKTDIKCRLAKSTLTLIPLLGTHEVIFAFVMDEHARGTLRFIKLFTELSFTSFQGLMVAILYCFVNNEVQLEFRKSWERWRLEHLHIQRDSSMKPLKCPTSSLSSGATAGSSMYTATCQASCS

[3] = tested on: INS1; assay: Cytoprotective activity against STZ-induced oxidative stress in rat INS-1 cells assessed as reduction in apoptosis at 10 nM after 24 hrs by Annexin-V-FITC/propidium iodide staining based flow cytometric analysis; format: functional, cell-based
Procedure, shortened: (§1)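 INS-1 cells, about 5000/well, were seeded for 24 h, then exposed to glucolipotoxic medium, 50 µM H2O2 or 1 µM STZ, plus peptide at 10 nM, for 24 h. Apoptosis was analyzed by flow cytometry; triplicate, repeated three times.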

[4] = tested on: Mus musculus; assay: Antidiabetic activity in STZ/diet-induced obese C57BL/6 mouse assessed as reduction in serum AST level at 25 nmol/kg, ip administered daily for 4 weeks measured post last dose; format: functional, organism-based
Procedure, shortened: (§2)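 Male C57BL/6J DIO mice on high-fat diet were treated for 4 weeks with saline as control; LFD-fed mice (n = 6/group) were used as normal reference. Water intake, food intake and body weight were recorded daily. Terminal serum leptin and adiponectin were measured by ELISA. TC, TG, HDL, LDL, ALT and AST were measured on a clinical chemistry analyzer.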

[5] = tested on: Mus musculus; assay: Antidiabetic activity in STZ/diet-induced obese C57BL/6 mouse assessed as reduction in serum leptin level at 25 nmol/kg, ip administered daily for 4 weeks measured post last dose; format: functional; procedure, shortened: as §2
[6] = tested on: Mus musculus; assay: Antidiabetic activity in C57BL/6 mouse assessed as reduction in blood glucose level at 25 nmol/kg, ip treated 30 mins prior to glucose challenge measured up to 90 mins by IPGTT; format: functional, organism-based
Procedure, shortened: (§3)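 Male C57BL/6 mice, 6 weeks old, fasted overnight (12 h), n = 6/group; given 25 nmol/kg or saline i.p., then i.p. glucose challenge (2.0 g/kg) 30 min later, set as 0 h. Glucose challenges were repeated at 6 h intervals to mimic three meals a day. Blood glucose was followed and AUC calculated.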

[7] = target: Albumin (Homo sapiens, UniProt P02768); assay: Binding affinity to human serum albumin after 3 hrs by LC-MS/MS analysis; set-up: concentration or dose not given beside the values
Albumin, sequence (P02768 whole entry): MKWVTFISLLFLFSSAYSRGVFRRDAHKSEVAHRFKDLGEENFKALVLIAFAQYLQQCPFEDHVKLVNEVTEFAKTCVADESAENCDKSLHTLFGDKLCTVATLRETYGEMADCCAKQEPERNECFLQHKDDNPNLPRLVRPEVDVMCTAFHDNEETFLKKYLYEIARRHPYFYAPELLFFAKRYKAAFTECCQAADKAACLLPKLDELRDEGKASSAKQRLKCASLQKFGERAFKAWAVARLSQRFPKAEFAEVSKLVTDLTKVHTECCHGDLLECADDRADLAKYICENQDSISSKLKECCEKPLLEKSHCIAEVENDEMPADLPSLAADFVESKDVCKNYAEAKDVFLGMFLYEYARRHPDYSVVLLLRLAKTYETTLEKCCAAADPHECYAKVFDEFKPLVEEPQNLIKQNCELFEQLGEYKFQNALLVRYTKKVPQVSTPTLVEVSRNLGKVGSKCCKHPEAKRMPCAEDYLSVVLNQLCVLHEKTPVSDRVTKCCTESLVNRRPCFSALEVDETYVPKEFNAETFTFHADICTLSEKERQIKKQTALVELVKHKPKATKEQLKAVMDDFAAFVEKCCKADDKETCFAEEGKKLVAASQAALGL
Procedure, shortened: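 HSA was coupled to NHS-activated Sepharose (6–7 mg HSA/mL wet resin); an inactivated albumin-free resin served as control. Peptide (100 µg/mL in PBS) was incubated with each resin for 3 h at 25 °C. After centrifugation, unbound peptide in the supernatant was quantified by LC-MS/MS.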

[8] = tested on: Mus musculus; assay: Antidiabetic activity in STZ/diet-induced obese C57BL/6 mouse assessed as reduction in ratio of LDL to HDL level at 25 nmol/kg, ip administered daily for 4 weeks measured post last dose; format: functional, organism-based; procedure, shortened: as §2
[9] = tested on: Mus musculus; assay: Antidiabetic activity in C57BL/6 mouse assessed as reduction in blood glucose level at 25 nmol/kg, ip treated 30 mins prior to glucose challenge measured after 120 mins by IPGTT; format: functional, organism-based; procedure, shortened: as §3
[10] = tested on: Mus musculus; assay: Antidiabetic activity in STZ/diet-induced obese C57BL/6 mouse assessed as reduction in serum total triglyceride level at 25 nmol/kg, ip administered daily for 4 weeks measured post last dose; format: functional, organism-based; procedure, shortened: as §2
[11] = tested on: Rattus norvegicus; assay: Antidiabetic activity in Sprague-Dawley rat assessed as reduction in blood glucose AUC at 25 nmol/kg, ip treated 30 mins prior to glucose challenge measured at 15 mins interval for 180 mins by OGTT; format: functional, organism-based
[12] = tested on: Mus musculus; assay: Antidiabetic activity in STZ/diet-induced obese C57BL/6 mouse assessed as reduction in cumulative water intake at 25 nmol/kg, ip administered daily for 4 weeks measured daily during compound dosing relative to control; format: functional; set-up: scale not given: the % may be the effect or the level left; procedure, shortened: as §2
[13] = tested on: Rattus norvegicus; assay: Antidiabetic activity in Sprague-Dawley rat assessed as blood glucose level at 25 nmol/kg, ip treated 30 mins prior to glucose challenge measured at 15 mins interval for 180 mins by OGTT (reference value: 13.8 +/- 1.31 nmol/L); format: functional
[14] = tested on: INS1; assay: Cytoprotective activity against STZ-induced oxidative stress in rat INS-1 cells assessed as cell death at 1 nM after 24 hrs by MTT assay (reference value: 45%); format: functional
[15] = tested on: Mus musculus; assay: Antidiabetic activity in C57BL/6 mouse assessed as reduction in blood glucose AUC (0 to 120 mins) at 25 nmol/kg, ip treated 30 mins prior to glucose challenge by IPGTT; format: functional, organism-based; procedure, shortened: as §3
[16] = tested on: Mus musculus; assay: Antidiabetic activity in STZ/diet-induced obese C57BL/6 mouse assessed as reduction in size of brown adipocytes at 25 nmol/kg, ip administered daily for 4 weeks measured post last dose; format: functional, organism-based
[17] = tested on: INS1; assay: Cytoprotective activity against H2O2-induced glucolipotoxicity in rat INS-1 cells assessed as reduction in apoptosis at 10 nM after 24 hrs by Annexin-V-FITC/propidium iodide staining based flow cytometric analysis; format: functional, cell-based; procedure, shortened: as §1
[18] = tested on: Mus musculus; assay: Hypoglycemic activity in STZ-induced diabetic Kunming mouse model assessed as time required to reduce blood glucose level of […] at 150 nmol/kg, ip administered as single dose; format: functional
Procedure, shortened: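 Non-fasted STZ-diabetic Kunming mice with free access to food and water received a single i.p. injection (25 or 150 nmol/kg) or saline; n = 6/group. Blood glucose was followed over time. Euglycemic duration was defined as time below 8.35 mmol/L, and glucose AUC0–36h was calculated.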

[19] = tested on: INS1; assay: Cytoprotective activity against H2O2-induced glucolipotoxicity in rat INS-1 cells assessed as increase in cell viability at 1 to 100 nM after 24 hrs by MTT assay; format: functional, cell-based
Procedure, shortened: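 INS-1 cells, about 5000/well, were seeded for 4 h, then stressed with one of: glucolipotoxic medium (25 mM glucose + 0.4 mM oleate-BSA), 50 µM H2O2 or 1 µM STZ. Peptide (1, 10 or 100 nM) was added and cells were incubated 24 h. Viability was read by MTT (200 µg/mL, 3 h, 37 °C), formazan dissolved in DMSO, A570. Triplicate, repeated three times.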

[20] = tested on: Mus musculus; assay: Antidiabetic activity in STZ-induced diabetic Kunming mouse model assessed as fasting blood glucose level at 25 nmol/kg, ip administered once daily for 3 weeks measured at 5 days interval for 21 days during compound dosing (reference value: […]); format: functional
Procedure, shortened: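 STZ diabetes induced with 40 mg/kg/day i.p. for 5 consecutive days after overnight fasting. Mice with fasting glucose ≥11.1 mM were grouped by matched body weight and dosed 25 nmol/kg i.p. once daily for 3 weeks; saline served as control. Fasting plasma glucose was measured every five days, and HbA1c at day 24; n = 6/group.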

[21] = tested on: Mus musculus; assay: Antidiabetic activity in STZ/diet-induced obese C57BL/6 mouse assessed as reduction in serum total cholesterol level at 25 nmol/kg, ip administered daily for 4 weeks measured post last dose; format: functional, organism-based; procedure, shortened: as §2
[22] = tested on: Mus musculus; assay: Hypoglycemic activity in STZ-induced diabetic Kunming mouse model assessed as time required to reduce blood glucose level of […] at 25 nmol/kg, ip administered as single dose; format: functional
Procedure, shortened: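 Non-fasted STZ-diabetic Kunming mice with free access to food and water received a single i.p. injection (25 or 150 nmol/kg) or saline; n = 6/group. Blood glucose was followed over time.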

SMILES: CC[C@H](C)[C@H](NC(=O)[C@H](Cc1ccccc1)NC(=O)[C@H](CCC(=O)O)NC(=O)[C@H](CCCCN)NC(=O)[C@H](C)NC(=O)[C@H](C)NC(=O)[C@H](CCC(N)=O)NC(=O)CNC(=O)[C@H](CCC(=O)O)NC(=O)[C@H](CC(C)C)NC(=O)[C@H](Cc1ccc(O)cc1)NC(=O)[C@H](CO)NC(=O)[C@H](CO)NC(=O)[C@@H](NC(=O)[C@H](CC(=O)O)NC(=O)[C@H](CO)NC(=O)[C@@H](NC(=O)[C@H](Cc1ccccc1)NC(=O)[C@@H](NC(=O)CNC(=O)[C@H](CCC(=O)O)NC(=O)CNC(=O)[C@@H](N)Cc1cnc[nH]1)[C@@H](C)O)[C@@H](C)O)C(C)C)C(=O)N[C@@H](C)C(=O)N[C@@H](Cc1c[nH]c2ccccc12)C(=O)N[C@@H](CC(C)C)C(=O)N[C@H](C(=O)N[C@@H](CCCCN)C(=O)NCC(=O)N[C@@H](CCCNC(=N)N)C(=O)N[C@@H](CSC1CC(=O)N(CCCCCCCCCCCC(=O)O)C1=O)C(N)=O)C(C)C (some centres not stated)
- Stability [1]: Stable
- EC50 [2]: 0.0198 nM
- Activity [3]: Active
- Activity [4]: Active
- Activity [5]: 2.5 ng/mL
- Activity [6]: inactive
- Activity [7]: 62.4%
- Activity [8]: inactive
- Activity [9]: Active
- Activity [10]: Active
- Activity [11]: Active
- Activity [12]: <=33.5%
- Activity [13]: 6.7e+06 nmol/L
- Activity [14]: 28.8%
- Activity [15]: Active
- Activity [16]: Active
- Activity [17]: Active
- Time [18]: 11.5 h
- Activity [19]: Active
- Activity [20]: 1.07e+07 nmol/L
- Activity [21]: Active
- Time [22]: 9.7 h
